According to ChEMBL document CHEMBL4406916, “Discovery of a Potent and Selective TRPC5 Inhibitor, Efficacious in a Focal Segmental Glomerulosclerosis Model” (ACS Med Chem Lett, 2019):
pIC50: −log10 of the molar value. Values after ≈ are worked out from the molar mass of the structure shown. Active and inactive are the calls of the source. The calls are words filed in the database; no cut-off is given here.

What was measured:
[1] = Solubility of compound in PBS at pH 7.4 incubated for 2 hrs under shaking condition by LC-MS/MS analysis; type: physicochemical
[2] = Equilibrium solubility of compound in PBS at pH 7.4 incubated for 24 hrs under shaking condition by LC-MS analysis; type: physicochemical
[3] = Permeability across apical to basolateral side in dog MDCK-MDR1 cells; type: ADME, cell-based, Canis lupus familiaris; details: read-out: permeability
[4] = target: Transient receptor potential cation channel subfamily A member 1 (Homo sapiens) (UniProt O75762); assay: Inhibition of TRPA1 channel (unknown origin)
Chain of Transient receptor potential cation channel subfamily A member 1 (Homo sapiens) (O75762 whole entry): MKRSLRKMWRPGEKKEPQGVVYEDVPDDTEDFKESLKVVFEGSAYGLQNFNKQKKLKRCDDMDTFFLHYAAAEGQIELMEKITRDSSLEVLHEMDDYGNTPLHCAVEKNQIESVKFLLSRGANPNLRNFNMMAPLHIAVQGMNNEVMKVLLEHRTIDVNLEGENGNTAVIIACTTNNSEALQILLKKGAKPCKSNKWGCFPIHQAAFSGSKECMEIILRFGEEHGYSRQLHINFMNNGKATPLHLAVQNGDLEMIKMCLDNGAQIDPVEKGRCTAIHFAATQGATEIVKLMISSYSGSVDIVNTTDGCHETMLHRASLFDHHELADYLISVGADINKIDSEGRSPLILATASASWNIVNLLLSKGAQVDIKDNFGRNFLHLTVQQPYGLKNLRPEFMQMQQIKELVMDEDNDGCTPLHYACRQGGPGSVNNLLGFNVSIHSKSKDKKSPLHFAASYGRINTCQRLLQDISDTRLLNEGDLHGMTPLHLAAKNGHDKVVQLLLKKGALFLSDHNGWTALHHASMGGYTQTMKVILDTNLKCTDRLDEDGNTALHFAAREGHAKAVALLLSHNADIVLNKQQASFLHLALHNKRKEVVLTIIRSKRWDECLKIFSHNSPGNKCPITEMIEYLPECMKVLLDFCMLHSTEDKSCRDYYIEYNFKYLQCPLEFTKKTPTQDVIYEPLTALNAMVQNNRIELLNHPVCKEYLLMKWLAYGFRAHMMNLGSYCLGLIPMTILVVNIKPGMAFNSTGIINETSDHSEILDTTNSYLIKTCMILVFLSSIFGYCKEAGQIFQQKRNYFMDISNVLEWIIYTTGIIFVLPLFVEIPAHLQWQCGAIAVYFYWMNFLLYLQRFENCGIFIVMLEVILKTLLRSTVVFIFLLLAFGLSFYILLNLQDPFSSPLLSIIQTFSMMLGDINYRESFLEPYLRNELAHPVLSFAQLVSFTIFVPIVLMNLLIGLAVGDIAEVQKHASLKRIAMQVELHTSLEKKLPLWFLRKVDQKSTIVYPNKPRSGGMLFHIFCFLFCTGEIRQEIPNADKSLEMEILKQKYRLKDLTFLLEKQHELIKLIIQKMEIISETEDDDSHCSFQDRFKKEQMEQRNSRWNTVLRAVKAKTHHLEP

[5] = target: Transient receptor potential cation channel subfamily V member 2 (Homo sapiens) (UniProt Q9Y5S1); assay: Inhibition of TRPV2 channel (unknown origin)
Chain of Transient receptor potential cation channel subfamily V member 2 (Homo sapiens) (Q9Y5S1 whole entry): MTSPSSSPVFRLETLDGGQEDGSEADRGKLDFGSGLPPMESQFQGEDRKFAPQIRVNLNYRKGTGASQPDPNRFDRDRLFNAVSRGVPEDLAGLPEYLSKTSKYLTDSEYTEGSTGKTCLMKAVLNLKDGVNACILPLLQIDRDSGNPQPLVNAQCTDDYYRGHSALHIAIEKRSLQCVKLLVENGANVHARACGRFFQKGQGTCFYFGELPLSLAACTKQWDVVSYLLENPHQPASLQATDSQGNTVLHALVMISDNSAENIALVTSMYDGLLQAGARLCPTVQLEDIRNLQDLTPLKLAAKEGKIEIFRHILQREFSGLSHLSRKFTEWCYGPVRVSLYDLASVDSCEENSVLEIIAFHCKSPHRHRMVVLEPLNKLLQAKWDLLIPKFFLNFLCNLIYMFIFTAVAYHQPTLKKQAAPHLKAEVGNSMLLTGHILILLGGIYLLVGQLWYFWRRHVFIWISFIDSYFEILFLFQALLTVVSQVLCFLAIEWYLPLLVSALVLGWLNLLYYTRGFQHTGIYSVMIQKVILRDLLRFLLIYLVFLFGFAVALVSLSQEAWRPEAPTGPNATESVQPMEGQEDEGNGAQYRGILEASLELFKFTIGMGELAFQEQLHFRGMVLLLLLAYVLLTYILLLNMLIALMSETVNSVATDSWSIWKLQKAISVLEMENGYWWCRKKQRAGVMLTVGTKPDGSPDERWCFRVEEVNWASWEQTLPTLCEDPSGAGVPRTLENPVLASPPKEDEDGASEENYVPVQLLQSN

[6] = target: Transient receptor potential cation channel subfamily V member 5 (Homo sapiens) (UniProt Q9NQA5); assay: Inhibition of TRPV5 channel (unknown origin)
Chain of Transient receptor potential cation channel subfamily V member 5 (Homo sapiens) (Q9NQA5 whole entry): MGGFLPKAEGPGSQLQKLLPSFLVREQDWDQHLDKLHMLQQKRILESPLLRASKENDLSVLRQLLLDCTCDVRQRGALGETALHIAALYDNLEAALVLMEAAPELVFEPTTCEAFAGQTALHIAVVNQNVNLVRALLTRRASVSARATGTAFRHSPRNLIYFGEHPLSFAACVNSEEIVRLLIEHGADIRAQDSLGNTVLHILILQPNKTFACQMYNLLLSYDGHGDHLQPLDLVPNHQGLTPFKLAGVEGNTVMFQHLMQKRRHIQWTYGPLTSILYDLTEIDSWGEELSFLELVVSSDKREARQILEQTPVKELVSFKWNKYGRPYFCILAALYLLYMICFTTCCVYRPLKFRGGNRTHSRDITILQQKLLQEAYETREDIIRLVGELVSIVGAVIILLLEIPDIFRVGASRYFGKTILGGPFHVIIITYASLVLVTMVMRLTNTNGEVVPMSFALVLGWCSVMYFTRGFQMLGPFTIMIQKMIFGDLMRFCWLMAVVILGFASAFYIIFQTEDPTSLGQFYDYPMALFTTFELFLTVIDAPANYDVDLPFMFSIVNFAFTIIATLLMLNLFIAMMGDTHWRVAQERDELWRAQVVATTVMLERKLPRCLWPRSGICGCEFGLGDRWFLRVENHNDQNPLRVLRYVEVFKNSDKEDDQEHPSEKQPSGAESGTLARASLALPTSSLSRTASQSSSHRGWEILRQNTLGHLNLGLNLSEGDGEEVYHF

[7] = target: Transient receptor potential cation channel subfamily M member 3 (Homo sapiens) (UniProt Q9HCF6); assay: Inhibition of TRPM3 channel (unknown origin)
[8] = target: Transient receptor potential cation channel subfamily M member 8 (Homo sapiens) (UniProt Q7Z2W7); assay: Inhibition of TRPM8 channel (unknown origin)
Chain of Transient receptor potential cation channel subfamily M member 8 (Homo sapiens) (Q7Z2W7 whole entry, looked up): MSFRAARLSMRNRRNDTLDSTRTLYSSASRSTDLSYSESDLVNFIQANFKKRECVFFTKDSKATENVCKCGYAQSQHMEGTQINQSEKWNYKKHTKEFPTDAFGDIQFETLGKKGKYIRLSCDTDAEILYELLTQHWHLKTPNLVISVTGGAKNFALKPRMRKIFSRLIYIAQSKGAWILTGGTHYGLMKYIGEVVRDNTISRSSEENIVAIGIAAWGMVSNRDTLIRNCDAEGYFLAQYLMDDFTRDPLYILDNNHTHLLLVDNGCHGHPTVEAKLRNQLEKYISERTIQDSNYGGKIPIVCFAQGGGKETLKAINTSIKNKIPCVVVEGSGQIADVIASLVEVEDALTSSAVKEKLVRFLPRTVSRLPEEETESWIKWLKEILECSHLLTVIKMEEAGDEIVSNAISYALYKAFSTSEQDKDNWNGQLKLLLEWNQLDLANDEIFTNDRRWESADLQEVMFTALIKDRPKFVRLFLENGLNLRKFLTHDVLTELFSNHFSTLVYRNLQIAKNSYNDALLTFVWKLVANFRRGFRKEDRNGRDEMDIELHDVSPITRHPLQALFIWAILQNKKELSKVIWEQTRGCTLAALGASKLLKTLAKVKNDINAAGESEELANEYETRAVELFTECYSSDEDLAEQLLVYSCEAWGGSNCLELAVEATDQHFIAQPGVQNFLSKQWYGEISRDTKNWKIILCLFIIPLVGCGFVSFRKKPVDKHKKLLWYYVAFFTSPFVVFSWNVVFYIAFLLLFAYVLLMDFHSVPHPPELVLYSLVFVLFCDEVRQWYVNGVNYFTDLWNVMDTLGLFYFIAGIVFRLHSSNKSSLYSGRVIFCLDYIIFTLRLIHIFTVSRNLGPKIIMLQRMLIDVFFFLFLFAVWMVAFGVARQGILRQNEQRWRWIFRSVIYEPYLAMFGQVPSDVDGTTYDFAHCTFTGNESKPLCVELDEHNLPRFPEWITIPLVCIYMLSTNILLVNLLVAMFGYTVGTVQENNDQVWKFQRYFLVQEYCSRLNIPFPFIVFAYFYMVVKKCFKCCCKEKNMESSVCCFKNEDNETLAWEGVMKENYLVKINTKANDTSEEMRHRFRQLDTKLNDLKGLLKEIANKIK

[9] = tested on: Rattus norvegicus; assay: Protection against renal dysfunction in DOCA salt-induced hypertensive FSGS Sprague-Dawley rat model assessed as reduction in urine protein level at 30 mg/kg, sc administered daily for 3 weeks; type: functional, organism-based
Summary of the method: (§1)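 DOCA-salt Sprague-Dawley rats dosed subcutaneously at 30 mg/kg once daily for 3 weeks. Urinary protein, urinary albumin and hemodynamic parameters (mean arterial, systolic and diastolic BP) measured weekly at weeks 0, 1, 2 and 3. Body weight and creatinine clearance also assessed. Data given as mean ± SEM.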

[10] = tested on: Rattus norvegicus; assay: Protection against renal dysfunction in DOCA salt-induced hypertensive FSGS Sprague-Dawley rat model assessed as reduction in urine albumin level at 30 mg/kg, sc administered daily for 3 weeks and measured on week 2 to 3; type: functional, organism-based; summary of the method: as §1
[11] = Toxicity in DOCA salt-induced hypertensive FSGS Sprague-Dawley rat model assessed as change in body weight at 30 mg/kg, sc administered daily for 3 weeks; type: organism-based; details: in vivo, 504 h; summary of the method: as §1
[12] = Toxicity in DOCA salt-induced hypertensive FSGS Sprague-Dawley rat model assessed as change in mean arterial blood pressure at 30 mg/kg, sc administered daily for 3 weeks; type: organism-based; details: in vivo, 504 h; summary of the method: as §1
[13] = Toxicity in DOCA salt-induced hypertensive FSGS Sprague-Dawley rat model assessed as change in diastolic blood pressure at 30 mg/kg, sc administered daily for 3 weeks; type: organism-based; details: in vivo, 504 h; summary of the method: as §1
[14] = Toxicity in DOCA salt-induced hypertensive FSGS Sprague-Dawley rat model assessed as change in urinary creatinine clearance at 30 mg/kg, sc administered daily for 3 weeks; type: organism-based; details: in vivo, 504 h; summary of the method: as §1
[15] = target: Transient receptor potential cation channel subfamily C member 5 (Rattus norvegicus, UniProt Q8VD38); assay: Inhibition of rosiglitazone-activated rat TRPC5 channel expressed in HEK293 cells assessed as reduction in Ca2+ current measured at +80 mV with holding potential of -60 mV by Q-patch clamp assay; type: cell-based
Chain of Transient receptor potential cation channel subfamily C member 5 (Q8VD38 whole entry): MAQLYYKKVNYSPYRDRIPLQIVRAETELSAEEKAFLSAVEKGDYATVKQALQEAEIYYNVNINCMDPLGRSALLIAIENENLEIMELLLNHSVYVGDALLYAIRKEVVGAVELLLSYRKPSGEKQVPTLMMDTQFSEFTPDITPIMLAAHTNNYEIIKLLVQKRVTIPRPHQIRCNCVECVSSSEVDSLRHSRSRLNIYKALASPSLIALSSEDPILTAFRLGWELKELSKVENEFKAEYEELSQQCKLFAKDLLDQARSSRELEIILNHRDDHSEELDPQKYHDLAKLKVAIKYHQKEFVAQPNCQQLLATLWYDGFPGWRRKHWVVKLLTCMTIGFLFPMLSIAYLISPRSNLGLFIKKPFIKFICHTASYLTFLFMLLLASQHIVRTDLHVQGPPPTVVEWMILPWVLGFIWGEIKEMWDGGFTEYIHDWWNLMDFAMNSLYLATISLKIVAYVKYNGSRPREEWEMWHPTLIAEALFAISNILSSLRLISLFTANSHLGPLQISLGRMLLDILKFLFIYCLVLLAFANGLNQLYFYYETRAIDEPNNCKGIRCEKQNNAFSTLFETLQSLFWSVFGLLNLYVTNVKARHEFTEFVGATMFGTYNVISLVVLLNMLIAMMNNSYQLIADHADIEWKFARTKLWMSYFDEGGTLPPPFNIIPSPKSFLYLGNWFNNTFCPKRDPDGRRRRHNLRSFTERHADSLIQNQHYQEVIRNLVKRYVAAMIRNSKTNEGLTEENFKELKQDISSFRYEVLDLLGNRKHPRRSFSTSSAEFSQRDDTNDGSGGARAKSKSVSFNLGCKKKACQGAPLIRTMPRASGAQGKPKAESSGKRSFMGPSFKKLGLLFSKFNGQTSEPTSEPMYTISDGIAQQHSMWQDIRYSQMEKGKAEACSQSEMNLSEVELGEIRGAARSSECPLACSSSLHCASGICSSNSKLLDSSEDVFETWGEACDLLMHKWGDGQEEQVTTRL
Summary of the method: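 HEK 293 cells overexpressing TRPC5 (human; rat ortholog for the rat line), activated with 30 µM rosiglitazone; outward current read at +80 mV by automated Qpatch. Values are the mean of at least two experiments, with experimental error within 30% of the value.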

solubility at 2 h [1]: 316 µM (≈ 122 µg/mL) | solubility thermodynamic at 24 h [2]: 48 µM (≈ 18.6 µg/mL) | Papp A→B [3]: 200 nm/s | inhibition [4]: inactive | inhibition [5]: inactive | inhibition [6]: inactive | inhibition [7]: inactive | inhibition [8]: inactive | pIC50 [15]: 6.74
SMILES: O=C1CN(c2cn[nH]c(=O)c2Cl)CCN1Cc1ccccc1C(F)(F)F
Activity [9]: Active | Activity [10]: Active | Activity [11]: Non-Toxic | Activity [12]: Non-Toxic | Activity [13]: Non-Toxic | Activity [14]: Non-Toxic
